Assay results: ChEMBL document CHEMBL3608281, “Synthesis and biological evaluation of novel 3,9-substituted β-carboline derivatives as anticancer agents” (Bioorg Med Chem Lett, 2015)

Legend:
COLO 205 [1] = assay: Cytotoxicity against human COLO205 cells incubated for 48 hrs by MTT assay; format: functional, cell-based; settings: COLO 205, 48 h
Method in brief: (§1)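 Human tumour lines (HL-60 leukemia, Hep3B liver, H460 lung, A498 renal, COLO205 colon, 2774 and SK-OV-3 ovarian) and normal Detroit 551 skin fibroblasts were exposed to a range of concentrations for 48 h. IC50 is the concentration giving 50% proliferation inhibition, as the mean of three independent determinations.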

[2] = Cytotoxicity against human H460 cells incubated for 48 hrs by MTT assay; format: functional, cell-based; settings: NCI-H460, 48 h; method in brief: as §1
HL-60 [3] = assay: Cytotoxicity against human HL60 cells incubated for 48 hrs by MTT assay; format: functional, cell-based; settings: HL-60, 48 h; method in brief: as §1
Detroit 551 = assay: Cytotoxicity against human Detroit 551 cells incubated for 48 hrs by MTT assay; format: cell-based; settings: Detroit 551, 48 h; method in brief: as §1
SK-OV-3 = assay: Cytotoxicity against human SKOV3 cells incubated for 48 hrs by MTT assay; format: functional, cell-based; settings: SK-OV-3, 48 h; method in brief: as §1
[4] = Cytotoxicity against human Hep3B cells incubated for 48 hrs by MTT assay; format: functional, cell-based, Hep 3B2; method in brief: as §1
A498 = assay: Cytotoxicity against human A498 cells incubated for 48 hrs by MTT assay; format: functional, cell-based; settings: A498, 48 h
[5] = Cytotoxicity against human 2774 cells incubated for 48 hrs by MTT assay; format: functional, cell-based; method in brief: as §1
COLO 205 [6] = assay: Cytotoxicity against human COLO205 cells; format: functional, cell-based
HL-60 [7] = assay: Cytotoxicity against human HL60 cells; format: functional, cell-based
MCF7 = assay: Cytotoxicity against human MCF7 cells; format: functional, cell-based

Row | SMILES | IC50 (COLO 205 [1]) | IC50 [2] | IC50 (HL-60 [3]) | IC50 (Detroit 551) | IC50 (SK-OV-3) | IC50 [4] | IC50 (A498) | IC50 [5] | IC50 (COLO 205 [6]) | IC50 (HL-60 [7]) | IC50 (MCF7)
1 | CCOC(=O)c1cc2c3ccccc3n(Cc3ccccc3)c2cn1 | > 100 µM | > 100 µM | > 100 µM | 50 µM | 3 µM | > 100 µM | 48.2 µM | 26.8 µM |  |  | 
2 | O=C(O)C1Cc2c([nH]c3ccccc23)CN1 (stereo not drawn) | > 50 µM | > 50 µM |  |  |  |  | > 50 µM |  |  |  | 
3 | CCOC(=O)c1cc2c3ccccc3n(Cc3ccccc3OC)c2cn1 | > 100 µM | > 100 µM | 3.9 µM | > 100 µM | > 100 µM | 8.9 µM | 41.3 µM | > 100 µM |  |  | 
4 | O=C(O)c1cc2c3ccccc3n(Cc3ccc(Cl)cc3)c2cn1 | 26.5 µM | 15.1 µM | 3.9 µM |  |  | 1.2 µM | 9.9 µM |  |  |  | 
5 | COc1cc(Cn2c3ccc(C(C)=O)cc3c3cccnc32)cc(OC)c1OC |  |  |  |  |  |  |  |  | 0.52 µM | 0.03 µM | 
6 | OCc1ccc2c(c1)c1ccccc1n2Cc1ccc(Cl)nc1 |  |  |  |  |  |  |  |  |  |  | 20 µM
7 | CCOC(=O)c1cc2c3ccccc3n(Cc3cc(OC)c(OC)c(OC)c3)c2cn1 | > 100 µM | > 100 µM | 21.9 µM | > 100 µM | > 100 µM | > 100 µM | > 100 µM | > 100 µM |  |  | 
8 | CCOC(=O)c1cc2c3ccccc3n(Cc3cccnc3)c2cn1 | > 100 µM | > 100 µM | > 100 µM | > 100 µM | > 100 µM | > 100 µM | > 100 µM | > 100 µM |  |  | 
9 | O=C(O)c1cc2c3ccccc3n(Cc3ccc(F)cc3)c2cn1 | 33.5 µM |  |  |  | 27.7 µM |  | 7.6 µM | 23.5 µM |  |  | 
10 | CCOC(=O)c1cc2c3ccccc3n(Cc3ccccn3)c2cn1 | 38.7 µM | > 100 µM | > 100 µM | > 100 µM |  | > 100 µM | 46.3 µM |  |  |  | 
11 | O=C(O)c1cc2c3ccccc3n(Cc3ccccc3)c2cn1 | 31 µM | 18.5 µM | 5 µM |  |  | 4.4 µM | 9.2 µM |  |  |  | 
